Source: ChEMBL document CHEMBL1146231, “Novel semisynthetic derivative of antibiotic Eremomycin active against drug-resistant gram-positive pathogens including Bacillus anthracis” (J Med Chem, 2007)
Converted amounts (≈) assume the structure as drawn. The source made the active and inactive calls. No cut-off for these calls is given here.

How the values were obtained:
Staphylococcus aureus [1] = assay: Antimicrobial activity against glycopeptide intermediate resistant Staphylococcus aureus 3798 isolate; assay type: functional
Procedure, shortened: (§1)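 MICs were run by broth microdilution as recommended by NCCLS, in cation-adjusted Mueller-Hinton broth. Compound was serially diluted 2-fold, over a final range of 64 to 0.03 µg/mL after inoculation.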

[2] = tested on: Staphylococcus haemolyticus; assay: Antimicrobial activity against Staphylococcus haemolyticus 602 isolate; assay type: functional; procedure, shortened: as §1
Mus musculus [3] = assay: Survival of pulmonary anthrax BALB/c mouse model infected with Bacillus anthracis Ames at 100 mg/kg, sc after 6 days; assay type: functional; settings: 144 h, route subcutaneous
Streptococcus pyogenes = assay: Antimicrobial activity against Streptococcus pyogenes Stpy_8668 isolate; assay type: functional
Enterococcus faecalis [4] = assay: Antimicrobial activity against vancomycin-susceptible Enterococcus faecalis Enfa_29212 isolate; assay type: functional; procedure, shortened: as §1
Mus musculus [5] = assay: Survival of BALB/c mouse pulmonary challenged with Bacillus anthracis at 0.3 mg/kg; assay type: functional
Mus musculus [6] = assay: Survival of pulmonary anthrax BALB/c mouse model infected with Bacillus anthracis Ames at 30 mg/kg, sc twice daily for 6 days; assay type: functional; settings: 144 h, route subcutaneous
Mus musculus [7] = assay: Survival of BALB/c mouse pulmonary challenged with Bacillus anthracis at 1 mg/kg; assay type: functional
[8] = tested on: Staphylococcus epidermidis; assay: Antimicrobial activity against Staphylococcus epidermidis 533 isolate; assay type: functional; procedure, shortened: as §1
Mus musculus [9] = assay: Survival of BALB/c mouse pulmonary challenged with Bacillus anthracis at 3 mg/kg; assay type: functional
Mus musculus [10] = assay: Survival of pulmonary anthrax BALB/c mouse model infected with Bacillus anthracis Ames at 30 mg/kg, sc after 6 days; assay type: functional; settings: 144 h, route subcutaneous
Enterococcus faecium [11] = assay: Antimicrobial activity against vancomycin-susceptible Enterococcus faecium 568 isolate; assay type: functional; procedure, shortened: as §1
Bacillus anthracis [12] = assay: Antimicrobial activity against Bacillus anthracis Ames; assay type: functional
Bacillus anthracis [13] = assay: Antimicrobial activity against Bacillus anthracis HH105-6 isolate; assay type: functional
Staphylococcus aureus [14] = assay: Antimicrobial activity against methicillin-resistant Staphylococcus aureus Stau_HIP5827 isolate; assay type: functional; procedure, shortened: as §1
Mus musculus [15] = assay: Survival of BALB/c mouse pulmonary challenged with Bacillus anthracis at 10 mg/kg; assay type: functional
Staphylococcus aureus [16] = assay: Antimicrobial activity against methicillin-resistant Staphylococcus aureus Stau_Mu50-HIP5406 isolate; assay type: functional; procedure, shortened: as §1
Mus musculus [17] = assay: Survival of pulmonary anthrax BALB/c mouse model infected with Bacillus anthracis Ames at 10 mg/kg, sc after 6 days; assay type: functional; settings: 144 h, route subcutaneous
Enterococcus faecalis [18] = assay: Antimicrobial activity against vancomycin-resistant Enterococcus faecalis Enfa_t29862 isolate; assay type: functional; procedure, shortened: as §1
Staphylococcus aureus [19] = assay: Antimicrobial activity against methicillin-resistant Staphylococcus Stau_33591 isolate; assay type: functional; procedure, shortened: as §1
Staphylococcus aureus [20] = assay: Antimicrobial activity against methicillin-resistant Staphylococcus aureus Stau_b11386 isolate; assay type: functional; procedure, shortened: as §1
Bacillus anthracis [21] = assay: Antimicrobial activity against Bacillus anthracis HH105-5 isolate; assay type: functional
Escherichia coli = assay: Antimicrobial activity against Escherichia coli Esco_25922 isolate; assay type: functional
Staphylococcus aureus [22] = assay: Antimicrobial activity against glycopeptide intermediate resistant Staphylococcus aureus 3793 isolate; assay type: functional; procedure, shortened: as §1
Staphylococcus aureus [23] = assay: Antimicrobial activity against methicillin-resistant Staphylococcus aureus Stau_29213 isolate; assay type: functional; procedure, shortened: as §1
Enterococcus faecium [24] = assay: Antimicrobial activity against vancomycin-resistant Enterococcus faecium 569 isolate; assay type: functional; procedure, shortened: as §1
Enterococcus faecalis [25] = assay: Antimicrobial activity against vancomycin-resistant Enterococcus faecalis Enfa_vre-2 isolate; assay type: functional; procedure, shortened: as §1
Mus musculus [26] = species: Mus musculus; assay: Effect on survival of BALB/c mouse infected with Staphylococcus aureus PGO#172; assay type: functional
Procedure, shortened: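 Mice received a lethal dose of S. aureus PGO#172 (ATCC#29213) by intraperitoneal injection. They were treated with an iv bolus at 1, 5, 10, 25 or 50 mg/kg, in groups of five. Mortality was the endpoint, and ED50 was derived from the dose-response.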

Enterococcus faecalis [27] = assay: Antimicrobial activity against vancomycin-resistant Enterococcus faecalis 560 isolate; assay type: functional; procedure, shortened: as §1
Bacillus anthracis [28] = assay: Antimicrobial activity against Bacillus anthracis HH113-6R isolate; assay type: functional
Bacillus anthracis [29] = assay: Antimicrobial activity against Bacillus anthracis HH105-5R isolate; assay type: functional
Enterococcus faecalis [30] = assay: Antimicrobial activity against vancomycin-susceptible Enterococcus faecalis 559 isolate; assay type: functional; procedure, shortened: as §1
Bacillus anthracis [31] = assay: Antimicrobial activity against Bacillus anthracis HHT105-5R isolate; assay type: functional
[32] = Volume of distribution in BALB/c mouse at 25 mg/kg, iv; assay type: ADME, organism-based; parameters: dose 25 mg/kg, route intravenous; settings: in vivo, read-out: Vss
Procedure, shortened: (§2)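 Female BALB/c mice received the test compound by the iv, sc, ip or po route. Plasma exposure gave Cmax, bioavailability from the sc, ip and po routes, iv half-life, clearance and Vss. Clinical observations and mortality were also recorded.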

[33] = Cmax in BALB/c mouse at 25 mg/kg, iv; assay type: ADME, organism-based; parameters: dose 25 mg/kg, route intravenous; settings: in vivo; procedure, shortened: as §2
[34] = Cmax in BALB/c mouse at 25 mg/kg, ip; assay type: ADME, organism-based; parameters: dose 25 mg/kg, route intraperitoneal; settings: in vivo; procedure, shortened: as §2
[35] = Half life in BALB/c mouse at 25 mg/kg, iv; assay type: ADME, organism-based; parameters: dose 25 mg/kg, route intravenous; settings: in vivo; procedure, shortened: as §2
[36] = Cmax in BALB/c mouse at 25 mg/kg, sc; assay type: ADME, organism-based; parameters: dose 25 mg/kg, route subcutaneous; settings: in vivo; procedure, shortened: as §2
[37] = Bioavailability in BALB/c mouse at 70 mg/kg, po; assay type: ADME, organism-based; settings: in vivo; procedure, shortened: as §2
[38] = Bioavailability in BALB/c mouse at 25 mg/kg, ip; assay type: ADME, organism-based; settings: in vivo; procedure, shortened: as §2
[39] = Bioavailability in BALB/c mouse at 25 mg/kg, sc; assay type: ADME, organism-based; settings: in vivo; procedure, shortened: as §2
[40] = Clearance in BALB/c mouse at 25 mg/kg, iv; assay type: ADME, organism-based; parameters: dose 25 mg/kg, route intravenous; settings: in vivo; procedure, shortened: as §2
Bacillus anthracis [41] = assay: Protection against Bacillus anthracis challenged BALB/c mouse at 106 mg/kg, iv after 3 days; assay type: functional, organism-based; parameters: dose 106 mg/kg
Mus musculus [42] = assay: Protection against pulmonary anthrax BALB/c mouse model infected with Bacillus anthracis at 135 mg/kg, po after 6 days; assay type: functional; settings: 144 h
Mus musculus [43] = assay: Survival of BALB/c mouse pulmonary challenged with Bacillus anthracis at 114 mg/kg, po; assay type: functional

SMILES	MIC (Staphylococcus aureus [1]) [µg/mL]	MIC [2] [µg/mL]	MIC [8] [µg/mL]	survival at 30 mg/kg (Mus musculus [10]) [%]	MIC (Enterococcus faecium [11]) [µg/mL]	MIC (Bacillus anthracis [13]) [µg/mL]	MIC (Bacillus anthracis [21]) [µg/mL]	MIC (Staphylococcus aureus [22]) [µg/mL]	MIC (Enterococcus faecium [24]) [µg/mL]	MIC (Enterococcus faecalis [27]) [µg/mL]	MIC (Bacillus anthracis [28]) [µg/mL]	MIC (Bacillus anthracis [29]) [µg/mL]	MIC (Enterococcus faecalis [30]) [µg/mL]	MIC (Bacillus anthracis [31]) [µg/mL]	also measured
CN[C@H](CC(C)C)C(=O)N[C@H]1C(=O)N[C@@H](CC(N)=O)C(=O)N[C@H]2C(=O)N[C@H]3C(=O)N[C@H](C(=O)N[C@H](C(=O)NC45CC6CC(CC(C6)C4)C5)c4cc(O)cc(O)c4-c4cc3ccc4O)[C@H](O[C@@H]3C[C@@](C)(N)[C@H](O)[C@@H](C)O3)c3ccc(cc3)Oc3cc2cc(c3O[C@H]2O[C@@H](CO)[C@H](O)[C@@H](O)[C@@H]2O[C@H]2C[C@](C)(N)[C@@H](O)[C@H](C)O2)Oc2ccc(cc2Cl)[C@H]1O [listing 1 of 2 here]	2 (≈ 1.18 µM)	0.25 (≈ 0.148 µM)	0.25 (≈ 0.148 µM)	88	0.5 (≈ 0.296 µM)	0.5 (≈ 0.296 µM)	0.5 (≈ 0.296 µM)	1 (≈ 0.591 µM)	4 (≈ 2.37 µM)	8 (≈ 4.73 µM)	0.5 (≈ 0.296 µM)	0.25 (≈ 0.148 µM)	0.5 (≈ 0.296 µM)	0.25 (≈ 0.148 µM)	survival at 100 mg/kg (Mus musculus [3]): 100%; MIC (Streptococcus pyogenes): 0.2 µg/mL (≈ 0.118 µM); MIC (Enterococcus faecalis [4]): 0.4 µg/mL (≈ 0.237 µM); survival at 0.3 mg/kg (Mus musculus [5]): 12.5%; survival at 30 mg/kg (Mus musculus [6]): 86%; survival at 1 mg/kg (Mus musculus [7]): 50%; survival at 3 mg/kg (Mus musculus [9]): 62.5%; MIC (Bacillus anthracis [12]): 0.5 µg/mL (≈ 0.296 µM); MIC (Staphylococcus aureus [14]): 1.56 µg/mL (≈ 0.922 µM); survival at 10 mg/kg (Mus musculus [15]): 85.7%; MIC (Staphylococcus aureus [16]): 0.4 µg/mL (≈ 0.237 µM); survival at 10 mg/kg (Mus musculus [17]): 88%; MIC (Enterococcus faecalis [18]): 6.25 µg/mL (≈ 3.7 µM); MIC (Staphylococcus aureus [19]): 0.78 µg/mL (≈ 0.461 µM); MIC (Staphylococcus aureus [20]): 0.78 µg/mL (≈ 0.461 µM); MIC (Escherichia coli): > 50 µg/mL; MIC (Staphylococcus aureus [23]): 0.78 µg/mL (≈ 0.461 µM); MIC (Enterococcus faecalis [25]): 12.5 µg/mL (≈ 7.39 µM); ED50 (Mus musculus [26]): 20.4 mg/kg
CN[C@H](CC(C)C)C(=O)N[C@H]1C(=O)N[C@@H](CC(N)=O)C(=O)N[C@H]2C(=O)N[C@H]3C(=O)N[C@H](C(=O)N[C@H](C(=O)NC(C)C4C5CC6CC(C5)CC4C6)c4cc(O)cc(O)c4-c4cc3ccc4O)[C@H](O[C@@H]3C[C@@](C)(N)[C@H](O)[C@@H](C)O3)c3ccc(cc3)Oc3cc2cc(c3O[C@H]2O[C@@H](CO)[C@H](O)[C@@H](O)[C@@H]2O[C@H]2C[C@](C)(N)[C@@H](O)[C@H](C)O2)Oc2ccc(cc2Cl)[C@H]1O (some centres not stated)	2 (≈ 1.16 µM)	1 (≈ 0.582 µM)	0.5 (≈ 0.291 µM)		0.5 (≈ 0.291 µM)			4 (≈ 2.33 µM)	16 (≈ 9.31 µM)	16 (≈ 9.31 µM)			1 (≈ 0.582 µM)		
CN[C@H](CC(C)C)C(=O)N[C@H]1C(=O)N[C@@H](CC(N)=O)C(=O)N[C@H]2C(=O)N[C@H]3C(=O)N[C@H](C(=O)N[C@H](C(=O)NC45CC6CC(CC(C6)C4)C5)c4cc(O)cc(O)c4-c4cc3ccc4O)[C@H](O[C@@H]3C[C@@](C)(N)[C@H](O)[C@@H](C)O3)c3ccc(cc3)Oc3cc2cc(c3O[C@H]2O[C@@H](CO)[C@H](O)[C@@H](O)[C@@H]2O[C@H]2C[C@](C)(N)[C@@H](O)[C@H](C)O2)Oc2ccc(cc2Cl)[C@H]1O [listing 2 of 2 here]															Vd [32]: 2.18 L/kg; Cmax [33]: 11500 ng/mL; Cmax [34]: 9700 ng/mL; half-life [35]: 2.8 h; Cmax [36]: 7200 ng/mL; bioavailability [37]: 0%; bioavailability [38]: 95%; bioavailability [39]: 78%; clearance [40]: 8.93 mL/min/kg
O=C(O)c1cn(C2CC2)c2cc(N3CCNCC3)c(F)cc2c1=O [CIPROFLOXACIN]				75		32 (≈ 96.6 µM)	8 (≈ 24.1 µM)				4 (≈ 12.1 µM)	4 (≈ 12.1 µM)		8 (≈ 24.1 µM)	Activity (Bacillus anthracis [41]): Active; survival at 135 mg/kg (Mus musculus [42]): 75%; survival at 114 mg/kg (Mus musculus [43]): 87.5%
CN[C@H](CC(C)C)C(=O)N[C@H]1C(=O)N[C@@H](CC(N)=O)C(=O)N[C@H]2C(=O)N[C@H]3C(=O)N[C@H](C(=O)N[C@H](C(=O)NC4C5CC6CC(C5)CC4C6)c4cc(O)cc(O)c4-c4cc3ccc4O)[C@H](O[C@@H]3C[C@@](C)(N)[C@H](O)[C@@H](C)O3)c3ccc(cc3)Oc3cc2cc(c3O[C@H]2O[C@@H](CO)[C@H](O)[C@@H](O)[C@@H]2O[C@H]2C[C@](C)(N)[C@@H](O)[C@H](C)O2)Oc2ccc(cc2Cl)[C@H]1O (some centres not stated)	2 (≈ 1.18 µM)	1 (≈ 0.591 µM)	0.5 (≈ 0.296 µM)		1 (≈ 0.591 µM)			2 (≈ 1.18 µM)	16 (≈ 9.46 µM)	16 (≈ 9.46 µM)			1 (≈ 0.591 µM)		
